GSK3beta inhib = human GSK3beta kinase inhibition. P49841. GST-GSK3beta kinase, ADP-Glo luminescence, 60 min; active compounds read low. activity score (negative = inhibition), % at 10 µM. actives 0.038% (n = 300,000);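 active means more than half of replicate wells score below -50%, meaning over 50% inhibition versus plate controls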;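 further: 0% = median DMSO wells and -100% = median GW8510 positive control wells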
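Test system: GST-tagged human GSK3beta kinase, cell-free; evaluation: activity score scaled between in-plate DMSO and GW8510 controls; measured by: ADP-Glo luminescence; incubation: 60 min reaction, RT; benchmarks: DMSO and 20 µM GW8510; reagent: peptide substrate plus 25 µM ATP (final); medium: Tris/MgCl2 kinase buffer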
Dyrk1A ADPGlo = inhibitors of rat Dyrk1A kinase; Q63470; ADP-Glo luminescence, NFATc1 peptide; inhibition, % at 12.5 µM; actives 0.43% (n = 310,000); AID 504441; in the data active means inhibition above about 50%;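 further: plate controls were vehicle with enzyme for no effect and no enzyme for full effect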
GSK3A inh = inhibitors of human GSK-3 alpha kinase; inhibition, % at 10 µM; actives 0.1% (n = 320,000); ADP-Glo luminescence, 60 min;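 active means more than half of replicates show inhibition above 20%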;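 further: GST-tagged GSK-3 alpha with peptide substrate and 25 µM ATP; 0% = DMSO neutral wells and 100% = GW8510 positive control wells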
STK33 inh = human STK33 kinase inhibition; purified STK33, MBP phosphorylation, ADP-Glo luminescence; actives 0.073% (n = 320,000); inhibition, % at 10 µM; AID 2661;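 active means inhibition at or above 25%, using the most active replicate where run in duplicate; inactive means inhibition below 25%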
Rin1 Abl inh = human Rin1-Abl interaction inhibition. AID 588664. TR-FRET Rin1/Abl binding, biochemical. inhibition, % at 7.35 µM. actives 0.4% (n = 360,000). P00519+Q13671; in the data active means inhibition above about 5%, passing the limit was not always enough
Arrestin-AP2 inh = blocks beta-arrestin peptide binding to AP2 adaptin | FITC-arrestin peptide / GST-AP2 beads, flow cytometry; AP2 beta2 appendage carries R879A mutation | inhibition, % at 10 µM | actives 0.31% (n = 340,000);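 active means inhibition above a set limit, near 3 SD of compounds lacking own fluorescence, cut at about 54% in these data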;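 further: plate controls were DMSO wells for no effect and 5 µM unlabelled arrestin peptide for full effect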
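System: GST-tagged AP2 beta2-adaptin appendage (R879A) on 4 µm glutathione beads / Reagent: FITC-arrestin peptide, 50 nM / Detection: HyperCyt-sampled flow cytometry, FL1 channel, ex 488/em 535 nm / Timing: 12 min plus 1 h, RT / Buffer or medium: PBS plus Tween 20 (0.05%) and BSA (0.1%)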
Active calls of the source: *; . = no result shown. This is a sample that favours compounds with a hit; in the whole collection about 0.99% have one here.

SMILES	GSK3beta inhib	Dyrk1A ADPGlo	GSK3A inh	STK33 inh	Rin1 Abl inh	Arrestin-AP2 inh
Cc1ccc(CSc2nnc(SCC(=O)N/N=C/c3ccc(C(=O)O)cc3)s2)cc1	-10.2	-6.0	3.2	-1.0	-1.8	9.3
Fc1ccc(-c2cnc[nH]2)cc1	3.1	12.3	6.5	29.2*	-1.1	12.4
Cc1cc(C=C2C(=O)c3ccccc3C2=O)c(C)n1-c1ccc(C(=O)O)cc1	0.1	-3.9	2.1	32.1*	-0.9	-8.4
Nc1c(C(=O)N2CCCCCC2)oc2ccccc12	17.3	-2.7	-1.6	0.2	-3.5	45.7
O=c1[nH]c2ccccc2c(O)c1O	0.6	9.4	-2.0	-5.0	20.5*	-1.6
CCOC(=O)[C@@H]1[C@H]2COc3ccccc3[C@@H]2N2C(=O)N(c3cccc(F)c3)C(=O)[C@@]12C	.	3.7	-0.5	-1.8	2.5	25.5
COc1cccc(-c2cc(=O)[nH][nH]2)c1	5.1	1.2	-1.4	-0.8	-0.5	0.1
Cc1ccc(F)c(S(=O)(=O)NC(=O)C2(C)CCN2C(=O)Cc2ccc(-c3ccccc3)cc2)c1 (configuration not stated)	.	.	.	.	-11.1	.
CC(=C/c1ccco1)/C=N/NC(=O)c1nnn(-c2nonc2N)c1CN(C)C	2.8	-2.4	58.9*	-0.5	-0.2	28.9
COc1ccccc1C#CC1=CC(=O)C[C@H](c2ccc(F)cc2)C1	.	.	.	.	-0.4	.
Cc1ccc(S(=O)(=O)N(C)C)cc1NC(=O)COC(=O)Cc1ccsc1	-1.7	4.5	1.1	0.7	3.2	-18.1
COc1ccc(-c2c3c(cc(C)[n+]2[O-])oc2ccc(OC)cc23)cc1	-43.5	44.8	33.9	0.7	-1.5	14.3
COCCNC(=O)C1(C)CCCN(C(=O)c2ccc(C(=O)OC)cc2)C1 (configuration not stated)	.	.	.	.	0.8	.
CCOC(=O)N1CCN(C(=O)CSCc2ccc(C)cc2)CC1	1.8	2.0	3.6	1.6	6.1*	23.7
CC(CC(=O)Nc1ncc([N+](=O)[O-])s1)c1ccccc1 (configuration not stated)	-20.2	.	52.2*	-2.4	1.8	8.6
N#C/C(=C\c1cc(Cl)c(OCc2ccc(Cl)cc2)c(Cl)c1)C(N)=O	0.9	.	-0.9	-1.9	.	.
Fc1cccc(Nc2nc(-c3ccncc3)nc3ccccc23)c1	-75.0*	1.7	-0.2	-0.8	-1.9	-5.0
C#CCOCCOCCOCCNc1nc(N2CCN(C(=O)CCCCCCCCCCNC(=O)[C@H](CCCCN)n3cc(CCO)nn3)CC2)nc(N2CCN(C(=O)CCCCCCCCCCNC(=O)[C@H](CCCN=C(N)N)n3cc(C[C@@H](C)CC)nn3)CC2)n1	.	19.0	19.2	14.3	21.7*	-13.3
COc1ccc(-c2onc3ccc(C(=O)/C=C/N(C)C)cc23)cc1	-3.6	26.4	-0.4	31.2*	3.3	32.3
CC[C@H](C)[C@H]1CNC(=O)C(=O)N1CC1CCN(CC2CCC(C)CC2)CC1 (some centres not stated)	.	3.7	.	.	-1.9	-0.4
O=C(CN1CCN(CC(=O)Nc2ccc(F)cc2)CC1)NCC1(N2CCOCC2)CCCCC1	.	.	-1.6	0.3	1.2	4.4
CN(C)c1nc2sc3c(c2c(=O)n1C)CC(C)(C)OC3	6.2	1.1	1.6	37.5*	-1.7	6.2
Cc1nn(C)cc1/C=C/C(=O)c1ccc(O)cc1	-0.5	10.0	6.5	31.3*	-3.3	20.5
CCCCCCCCCCC[N+](C)(C)CC/C=C1/c2ccccc2Sc2ccc(Cl)cc21	-5.0	1.1	6.3	30.9*	-2.2	-15.1
O=C1CSC(=S)N1/N=C/c1cc(Br)ccc1O	-0.2	.	-0.3	-0.7	.	.
SMILES	GSK3beta inhib	Dyrk1A ADPGlo	GSK3A inh	STK33 inh	Rin1 Abl inh	Arrestin-AP2 inh
COc1ccccc1NS(=O)(=O)c1ccc(C(=O)N2CCN(c3ccccn3)CC2)cc1	.	2.5	-3.0	0.8	-4.9	-7.7
Cc1cc(N2CCN(C)CC2)nc2ccc(NC(=O)c3ccc(Br)o3)cc12	-4.6	9.7	0.1	33.5*	-2.6	-8.9
COc1c(C)oc2cc(O)ccc2c1=O	-1.3	3.5	6.4	3.7	0.7	11.6
CC(C)(C)NS(=O)(=O)c1ccc(C(=O)Nc2ccc3c(c2)OCO3)cc1	2.0	3.4	-4.5	-0.6	-3.1	16.5
CCOc1ccc(NC(=O)N2CCC(NC(=O)C(Cc3ccccc3OC)NC(C)=O)CC2)cc1 (configuration not stated)	-0.3	-1.7	-1.1	-1.2	1.3	23.3
COc1cc(/C=N/n2c(-c3ccccc3)n[nH]c2=S)ccc1O	1.0	38.8	4.7	46.2*	0.2	-2.5
CC[C@]12c3[nH]c4ccccc4c3CCN1C(=O)C(CC(=O)NC/C=C(\C)CCC=C(C)C)C[C@@H]2C(=O)N1CCN(C(=O)c2ccco2)CC1 (some centres not stated)	.	.	0.1	-0.4	-2.9	10.2
NCCNC(=O)Cc1cccc(NC(=O)Cc2ccc(Nc3ncnc4c3ncn4[C@@H]3O[C@H](CO)[C@@H](O)[C@H]3O)cc2)c1	2.4	6.5	-2.2	-0.9	17.2*	4.1
COc1ccc2oc3cc(C)[n+]([O-])c(-c4ccc(C)cc4)c3c2c1	-55.1*	20.8	52.7*	1.4	-4.3	-1.6
COc1cc(NC(=O)c2ccccc2)c(OC)cc1NC(C)=O	-2.5	1.6	0.9	0.0	2.6	-2.4
C#CCOCCOCCOCCNc1nc(N2CCN(C(=O)CCCCCCCCCCNC(=O)[C@H](CCCCN)n3cc(C[C@@H](C)CC)nn3)CC2)nc(N2CCN(C(=O)CCCCCCCCCCNC(=O)[C@H](CCCCN)n3cc(C[C@@H](C)CC)nn3)CC2)n1	-19.2	6.5	10.9	22.0	9.4	8.3
OC[C@H]1O[C@@H](n2cnc3c(Nc4ccccc4)ncnc32)[C@H](O)[C@@H]1O	0.3	0.9	2.4	-0.2	-0.9	1.3
Cc1cc(C)cc(NC(=O)c2cccc(NC3=NC4CS(=O)(=O)CC4S3)c2)c1 (configuration not stated)	-2.0	-0.2	0.4	-0.9	0.4	10.0
